This is an account of results in ChEMBL document CHEMBL1121836, “Effect of structural change on acute toxicity and antiinflammatory activity in a series of imidazothiazoles and thiazolobenzimidazoles” (J Med Chem, 1981).

SMILES strings stand for the structures. Values joined by “and” are separate entries in the source; they are usually repeats but may differ in a detail not shown here. Equal values may be shown once.

A short description of series [1]: Compound was evaluated for the toxicity in mice. The series is classed as organism-based. To be noted: mouse, in vivo.
In series [2] the test system is Mus musculus. In words: Compound was evaluated for the percent reduction of carrageenan induced edema in mice at dose of 30 mg/kg. The series is classed as functional. Background: In the carrageenan paw model, swelling and tenderness develop within hours.
The test system of series [3] is Mus musculus. In words: Compound was evaluated for the percent reduction of carrageenan induced edema in mice at dose of 50 mg/kg. The series is classed as functional.
Series [4] concerns Mus musculus. The series is described as follows: Compound was evaluated for the percent reduction of carrageenan induced edema in mice at dose of 40 mg/kg. The series is classed as functional.
The test system of series [5] is Mus musculus. The series is described as follows: Compound was evaluated for the percent reduction of carrageenan induced edema in mice at dose of 150 mg/kg. The series is classed as functional.
Series [6] deals with Mus musculus. The series is described as follows: Compound was evaluated for the percent reduction of carrageenan induced edema in mice at dose of 75 mg/kg. The series is classed as functional.
Series [7] concerns Mus musculus. In words: Compound was evaluated for the percent reduction of carrageenan induced edema in mice at dose of 200 mg/kg. The series is classed as functional.
Series [8] deals with Mus musculus. The series is described as follows: Compound was evaluated for the percent reduction of carrageenan induced edema in mice at dose of 25 mg/kg. The series is classed as functional.
The subject of series [9] is Mus musculus. In words: Compound was evaluated for the percent reduction of carrageenan induced edema in mice at dose of 10 mg/kg. The series is classed as functional.
The test system of series [10] is Rattus norvegicus. In words: Compound was evaluated in the developed adjuvant arthritis assay at a dose of 10 mg/kg for the percent reduction of carrageenan induced edema (LHF) on 23rd day. The series is classed as functional. In a few lines: (§1)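 Rats received 0.1 mL heat-killed Mycobacterium tuberculosis suspension (3.5 mg/mL) into the left hind footpad on day 1. On day 20, animals with developed arthritis (all four paws swollen, tail and ears involved) were used. Oral gavage in 0.25% methylcellulose (0.005 mL/g) on days 20 and 22. Hind paw volumes were recorded daily on days 20–23. Mean group volume is expressed as percent change from day 20.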

For series [11], the system named is Mus musculus. In words: Compound was evaluated for the percent reduction of carrageenan induced edema in mice at dose of 3 mg/kg. The series is classed as functional.
The subject of series [12] is Rattus norvegicus. In words: Compound was evaluated in the developed adjuvant arthritis assay at a dose of 10 mg/kg for the percent reduction of carrageenan induced edema (LHF) on 21st day. The series is classed as functional. In a few lines:
as §1

The subject of series [13] is Rattus norvegicus. The series is described as follows: Compound was evaluated in the developed adjuvant arthritis assay at a dose of 10 mg/kg for the percent reduction of carrageenan induced edema (LHF) on 22nd day. The series is classed as functional. In a few lines: as §1
Series [14] has as its system Mus musculus. The series is described as follows: Compound was evaluated for the percent reduction of carrageenan induced edema in mice at dose of 100 mg/kg. The series is classed as functional.
For series [15], the system named is Mus musculus. In words: Percent analgesia in phenylquinone writhing assay at 30 mg/kg. The series is classed as functional. In a few lines:
(§2)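 Groups of 10 male mice were dosed orally with compound dissolved or suspended in 0.25% methylcellulose (0.25 mL per mouse). After the designated interval they were challenged ip with 0.25 mL of 0.02% phenylquinone in aqueous ethanol (95:5). Read-out is the percentage of mice protected from writhing.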
For orientation: Writhing tests count abdominal constrictions after an irritant is injected.

The species entered for series [16] is Rattus norvegicus. In words: Ulcerogenic dose that produced gastric lesions, ulcers and/or hemorrhage in 50% of the animals tested. The series is classed as functional, Stomach. In a few lines: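 Ten male Sprague–Dawley rats (ca. 160 g) were fasted 24 h with water available, then dosed po with compound or vehicle. At 4 h they were killed with CO2, and stomachs were opened along the greater curvature. A nonbiased observer scored ulcers, pitting or hemorrhagic spots. UD50 (lesions in 50% of animals) was determined by Litchfield–Wilcoxon.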

Series [17] deals with Mus musculus. In words: Percent analgesia in phenylquinone writhing assay at 10 mg/kg. The series is classed as functional. In a few lines: as §2
The test system of series [18] is Mus musculus. The series is described as follows: Percent analgesia in phenylquinone writhing assay at 3 mg/kg. The series is classed as functional. In a few lines:
as §2

For series [19], the species on record is Mus musculus. In words: (§3) Neurotoxic dose that causes minimal recognizable neurotoxicity in 50% of animals tested. The series is classed as functional. The essentials:
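Mice dosed orally or intraperitoneally; neurotoxicity scored on five end points, including a positional sense test in which a hind leg lowered over a table edge should be quickly lifted back to a normal position. NTD50 is the dose giving minimal recognizable neurotoxicity in 50% of animals tested.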

Series [20] can be described thus: Lethal dose evaluated in NPP assay. The series is classed as toxicity, organism-based. To be noted: mouse, in vivo.
Series [21] can be described thus: as §3. The series is classed as toxicity, organism-based. As to conditions: mouse, in vivo; read-out: NTD50. In a few lines: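 NTD50 in mice is the oral or intraperitoneal dose causing minimal recognizable neurotoxicity in 50% of animals, judged by five end points, including a positional sense test (hind leg lowered over a table edge should be lifted back).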

Series [22] is filed under the species Mus musculus. The series is described as follows: Dose giving one-half of average maximal [40%] response in carrageenan assay. The series is classed as functional.
The species named for series [23] is Mus musculus. The series is described as follows: Dose giving one-half of average maximal [40%] response in phenylquinone writhing assay. The series is classed as functional.

As a reminder, the LD50 is the dose expected to kill half of the subjects tested. High values mean lower toxicity, low ones greater toxicity. `CC1=C(C(=O)Nc2c(Br)cccc2Br)SC2=NCCN21` yielded an LD50 in series [1] of 40 mg/kg. The compound further registered a Reduction with Mus musculus [2] of 0%.

Regarding `CCOC(=O)C1=C(C)N2CCN=C2S1`, the LD50 in series [1] was determined as 180 mg/kg. The same compound registered a Reduction with Mus musculus [3] of 2%.

As for `Cc1cc(C)c(NC(=O)C2=C(c3ccccc3)N3CCN=C3S2)c(C)c1`, the median lethal dose (LD50) in [1] was 80 mg/kg. Also, the Reduction in the series on Mus musculus [3] amounted to 23%.

`CC1(C)CN2C(c3ccccc3)=CSC2=N1` displayed an LD50 in series [1] of 60 mg/kg. Moreover, the Reduction in the series on Mus musculus [4] is listed as 0%.

On to `CCOC(=O)Cc1ccc(C2=CSC3=NCCN23)cc1`, for which the LD50 in [1] amounted to 180 mg/kg. The same compound yielded a Reduction in the series on Mus musculus [5] of 0%.

In turn, `CC1=C(C(=O)Nc2ccccc2F)SC2=NCCN21` gave an LD50 in series [1] of 100 mg/kg. In addition, the Reduction with Mus musculus [6] came out at 15%.

For the compound `CS(=O)(=O)CC1=CSC2=NCCN12`, the Reduction with Mus musculus [7] was found to be 11%.

For the compound `CC1=C(C(=O)Nc2c(Cl)cccc2Cl)SC2=NCCN21`, the LD50 in series [1] was found to be 60 mg/kg.

In the case of `OC1(C(F)(F)F)CSC2=NC3CCCCC3N21` (configuration not stated), in the series on Mus musculus [7], the Reduction is 18%.

As for `CC1(C)SC2=NC3CCCCC3N2C1(O)c1ccccc1` (configuration not stated), the Reduction in the series with Mus musculus [7] (200 mg/kg) is 15% and 30%.

`c1ccc(C2=C(c3ccccc3)N3CCN=C3S2)cc1` gave an LD50 in [1] of 40 mg/kg. The compound also yielded a Reduction in the series on Mus musculus [8] of 14%.

`CC1=C(C(=O)Nc2cccc(C(F)(F)F)c2)SC2=NCCN21` displayed an LD50 in [1] of 240 mg/kg. The same compound gave a Reduction in the series with Mus musculus [7] of 36%.

For the compound `CC1(O)CSC2=NC3CCCCC3N21` (configuration not stated), the Reduction in the series with Mus musculus [8] stood at 7%; in the series with Mus musculus [3] it was 45%; in the series on Mus musculus [9], 15%; with Rattus norvegicus [10] it was 11%; with Mus musculus [11] it was 10%; in the series with Mus musculus [2], 7%. Further, the Reduction is on record as 3% in the series on Rattus norvegicus [12] and 2% in the series with Rattus norvegicus [13].

For `CC1(C)CN2C(CS(=O)(=O)c3ccccc3)=CSC2=N1`, the Reduction in the series with Mus musculus [7] turned out to be 5%.

Turning to `O=S(=O)(C1=C(c2ccccc2)N2CCN=C2S1)c1ccccc1`, the Reduction with Mus musculus [14] was 15%; in the series with Mus musculus [9] it was 10%; with Mus musculus [2], 6%.

With `CCOC(=O)C1(O)CSC2=NC3CCCCC3N21` (configuration not stated), the Reduction in the series on Mus musculus [7] came to 3%.

Take `CC1=C(C(=O)Nc2c(C)cc(C)cc2C)SC2=NCCN21`: the LD50 in series [1] stood at 60 mg/kg. In addition, the Reduction in the series on Mus musculus [4] is on record as 11%.

With `CC1=CSC2=NC(C)(C)CN12`, the LD50 in series [1] came out at 60 mg/kg. Besides, the Reduction with Mus musculus [4] is listed as 0%.

On to `CC1=C(C(=O)Nc2c(C)cc(C)cc2C)SC2=NC(C)CN21` (configuration not stated), for which, in [1], the LD50 worked out at 400 mg/kg. The Reduction with Mus musculus [7] worked out at 24%.

In series [1], `CC1=C(C(=O)Nc2c(C)cc(C)cc2C)SC2=NC(C)(C)CN21` returned an LD50 of 60 mg/kg. In addition, in the series on Mus musculus [4], the Reduction came out at 3%.

As for `CC(C)(C)C1=CSC2=NC3CCCCC3N12` (configuration not stated), in series [1], the LD50 was 20 mg/kg.

As to `CC1=C(C(=O)N2C(C)CCC2C)SC2=NCCN21` (configuration not stated), the LD50 in series [1] is 240 mg/kg. The same compound had a Reduction in the series with Mus musculus [7] of 20%.

Take `CC(C)Cc1ccc(C(C)C(=O)O)cc1` (configuration not stated) [IBUPROFEN]: the Analgesia with Mus musculus [15] came out at 90%; in the series on Mus musculus [17] it was 50%; with Mus musculus [18] it was 30%. The same compound returned a UD50 in the series listed under Rattus norvegicus [16] of 60 mg/kg. In the series listed under Mus musculus [19], this compound came in with an NTD50 of 470 mg/kg. In series [20], the LD50 is greater than 1000 mg/kg.

Take `COc1ccc2cc([C@H](C)C(=O)O)ccc2c1` [NAPROXEN]: the TD50 in series [21] came out at 370 mg/kg. The compound further displayed a UD50 in the series listed under Rattus norvegicus [16] of 10 mg/kg.

One may read the ED50 as the dose that gives a 50% effect, or the effect in half of the subjects. For the compound `CCCCC1C(=O)N(c2ccccc2)N(c2ccccc2)C1=O` [PHENYLBUTAZONE], the values for the ED50 in the series listed under Mus musculus [22] and in the series filed under Mus musculus [23] were 50 mg/kg and 64 mg/kg, respectively. Also, in the series filed under Rattus norvegicus [16], the UD50 is 75 mg/kg. This compound also showed an NTD50 in the series filed under Mus musculus [19] of 690 mg/kg. In [20], this compound yielded an LD50 greater than 300 mg/kg.
